Measured values published in the RNAGym collection of RNA variant scans (doi:10.1126/science.aae0568).
This sample holds only a part of the variants without activity.

B1: tRNA (parent)
chain: GUUCCGUUGGCGUAAUGGUAACGCGUCUCCCUCCUAAGGAGAAGACUGCGGGUUCGAGUCCCGUACGGAACG

Variants of: B1
Test: yeast fitness relative to wild type (ratio to wild type); higher = fitter; tRNA-Arg(CCU), competitive growth, 37 C, YPD
In short: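 Changes in genotype frequencies gave Darwinian fitness relative to wild type. Frequencies were read by 100-nucleotide paired-end sequencing of gene amplicons before and after pooled Saccharomyces cerevisiae strains, carrying tRNA-Arg(CCU) gene variants at the native locus, were competed in YPD at 37°C for 24 hours in six replicates. A genotype was kept only with ≥ 100 starting reads, and estimates < 0.5 were set to 0.5.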

GUACAGUUGGCCUAAUGGUAACGCAUCUCUCUCCUAAGGAGAAGACUGCGGGUUCGAGUCCCGUACGGAACG [U3A C5A G12C G25A C30U] and GUUCCGUUGGAGUAAUGGUAACGCGUCUCCCUCCUAAGGAGAAGGCUGCGGGGUCGAGUCCCGUACGGAACG [C11A A45G U53G] cannot be ordered by yeast fitness: no more than 0.5 for the first, no more than 0.5 for the second.

First: GUUCCGGUGGCGUCAUGGUAACGCGUCUCCCUCCUAAGGAGAAGACUGCGGGUUCGAGUCCCGUACGGAACG [U7G A14C]
Second: GGUCCGUUGGCGUAAUGGUAACGCGUCUCCCUCCUAAGGAGAAGACUGAGGGUUCGCGUCCCGUACGGAACG [U2G C49A A57C]
The yeast fitness of the first is higher: 0.532 for the first, no more than 0.5 for the second.

GUUCCGUUGGCGUAAUGGUAUGGCGUCUCCCUCCUAAGGAGAAGACUGCGGGUUCGAGUGCCGUACGAAACG [A21U C22G C60G G68A] and GUUCCGUUGGCGUAAUGGUAACGCGUCUGCCUCCUAAGGAGAAGACUGCGGGUUAGAGUCCCGACCGGAACG [C29G C55A U64A A65C] cannot be ordered by yeast fitness: no more than 0.5 for the first, no more than 0.5 for the second.

Going from GUUCCGUUGGAGUAAUGGUAACGUGUCUCCCACCCAAGGAGAAGACUGCGGGUUGGAGUCCCGUACGGAACG [C11A C24U U32A U35C C55G] to GUUCCGUUGGCGUAAUGGUCACGCGUCUCCCUCCUAAGGAGAAGACUGCAGGUUCGAGUCCUGUACGGAACG [A20C G50A C62U], the yeast fitness rises from no more than 0.5 to 1.13.

GUUCCGUUGGCGUAAUGGUAACGCGUCUCUCUCCUAAGGAGAAGACUGCGCGUUCGAGUCCCGUACAGAACG [C30U G51C G67A] and GUUCCGUUCGAGUGAUGGUAACGCGUCUCCCUCCUAAGGAGAAGACGGCGGGUUCGAGUCCCGUACGGCACG [G9C C11A A14G U47G A69C] cannot be ordered by yeast fitness: no more than 0.5 for the first, no more than 0.5 for the second.

GUUCCGAUGGCGUAACAGUAACGCGUCUUCAUCCUAAGGAGAAGACUGCGGGUUCGAGUCCCGUACGGAACG [U7A U16C G17A C29U C31A] and GUUCCGUUGGCGUAAUGGUAACACGUCUCCCUCCUAAGGAGAUGACUGCAGGUGCGAGUCCCGUACGCAACG [G23A A43U G50A U54G G68C] cannot be ordered by yeast fitness: no more than 0.5 for the first, no more than 0.5 for the second.

GUUGCGUUGGCGUAAUGGUUACGCGUCUCCCUCCUAAGGAGAAGACUGCGGGUUCGACUCCCGUACGGAACG [C4G A20U G58C] and GUUCCGUUGGAGUAAUGGUAACGCGUCCCCCUCCUAAGGAGGUGAUUGCGGGUUCGAGUCCUGUACGGAACG [C11A U28C A42G A43U C46U C62U] cannot be ordered by yeast fitness: no more than 0.5 for the first, no more than 0.5 for the second.

GUUCCGUUGGCGUAAUGGUAACACGUCUCCCUCCUAAGGAGAAGACUGCGGGUUUGAGUCCCCUACGGAACG [G23A C55U G63C] and GUCCCGUUGGCGUAAUGGUAACGCGUGUCCCUCCUAAGAAGAAGAUUGCGGGUUCGAGUCCCGUACAGAACG [U3C C27G G39A C46U G67A] cannot be ordered by yeast fitness: no more than 0.5 for the first, no more than 0.5 for the second.

Going from GUUCCGUUGGCGUAAUGGUAACGCGUCUCCCUCCUAUGGAGAAGACUCCGGGUUCGAGCCCCGUACGGAACG [A37U G48C U59C] to GUUCCGUUGGCGUAAUAGUAACGCGUCUCCCUCCUAAGGAGAAGAGUGCGGGUUCGAGUCCCGUACGGAUCG [G17A C46G A70U], the yeast fitness rises from 0.533 to 0.578.

Compared with GCUCCGUUGGCGUAAUGGUAACGCGUCUCCCUCCUAAGGAGAAGACCGCGGGUUCGAGUCCCGUACGGAUCG [U2C U47C A70U], GUUCCGUUGGCGUAAUGGUAACGAGUCUCCCUCUUAAGGAGAAGACUGCGGAUUCGAGUCCCGUACGGAACG [C24A C34U G52A] is lower in yeast fitness: 0.808 for the first, no more than 0.5 for the second.

GUUGCGUUGGCGUAAUGGUAACGCGUCUCGCUCCUAAGGAGCAGACUGCGGGUUGGAGUCCCGUACGGAACG [C4G C30G A42C C55G] and GUUCCGUUGGCGUAAUGGUAAGGCGUCUCCCUCCUAAGGAAAAGACUGCGGGUUCGAGUCGCGUACGGAACG [C22G G41A C61G] cannot be ordered by yeast fitness: no more than 0.5 for the first, no more than 0.5 for the second.

First: GUUCCGUUGGCGUAAUGGUAACGCGUCUCCUUCCUAAGGAGAAGACUGCGGGUUCGAAUCCCGUAUGGAACG [C31U G58A C66U]
Second: GUUCCGUUGGCGUAAUGGUAACGCGUCAGCCUCCUAAGGAGAAGACUGCGGGUUCGCGUCCCGUACAGAACG [U28A C29G A57C G67A]
The yeast fitness of the first is higher: 0.73 for the first, no more than 0.5 for the second.

Compared with GUUCCGUUCGCGUAAUCCUAACGCGUCUCCCUCCUAAGGAGAAGACUGCGGGUUCGAGUCCUGUACGGGACG [G9C G17C G18C C62U A69G], GUUCCGUUGGCGUAAUGGUAACGCGCCUCGCUCCUAAGGAAAAGACUGCGGGUUCGAGUCCCGCACGGAACG [U26C C30G G41A U64C] is lower in yeast fitness: 0.629 for the first, no more than 0.5 for the second.

Compared with GUUCCGUUGGCGUAAUGGUAACGCGUGUCCCCCCUAAGGAGCAGACUCCGGGUUGGAGUUCCGUACGGAACG [C27G U32C A42C G48C C55G C60U], GUUCCGUUGGUGUAAUGGUAACGCGUCUCCCUCCUAAGGAGAAGACUGCGGGUUCGAGUCCCGUACCGAACG [C11U G67C] is higher in yeast fitness: no more than 0.5 for the first, 0.792 for the second.

Going from GUUCCGUUGGCGUAAUGGUAACGCGUCUCCCUCCUAAGGAGAAGACUGCGGGUUCGCGUCCCGUACAGAACG [A57C G67A] to GUUCCGUUGGGGUAAAGGUAACGCGUCUCCCUCCUAAGGAGAAGACUGAGGGUUCGAGUCCCGUACGGAACG [C11G U16A C49A], the yeast fitness falls from 0.504 to no more than 0.5.

Going from GUUCCGUUGGCGUAUUGGUAAAGCGUCUCCCUCCUAAGGAGAGGACUGCGCGUUCGAGCCCUGUACGUAACG [A15U C22A A43G G51C U59C C62U G68U] to GUUCCGUUGGGGUAAUGGUAACGCGUCUCCCUCCUAAGGAGAAGACUGCGGGUUCGACUCCCGUACGGAACG [C11G G58C], the yeast fitness rises from no more than 0.5 to 0.589.

Going from GUUCCGUUGGCGUAAUGGUAACGCGCCUGCCUCCUAAGGAGAAGACUGCGGGUUCGAGUCCCGUACGCAACG [U26C C29G G68C] to GUUCCGUUGGCGUAAUGGUAACGCGUCUCCCUCAUAGGGAGAAGACUGCGGGUUCGUGUCCCGUACGGAACG [C34A A37G A57U], the yeast fitness rises from 0.558 to 0.616.

First: GAUCCGUUGGCGUAAUGGUCACGCGUCUCCCUCCUAGGGAGAAGACUGCGGGUUCGAGUCCCGUACGGAACG [U2A A20C A37G]
Second: GUUGCGUUGGAGUCAUGGUAACGCGUCUCCCUGCUCCGGAGCAGACUGCGGGUUCGAGUCCCGUUCGGAACG [C4G C11A A14C C33G A36C A37C A42C A65U]
The yeast fitness of the first is higher: 0.529 for the first, no more than 0.5 for the second.

For GUUCCAUUGGCGUACUGGUAACGCGUCUCCCUCCUCAGGAGUAGACUGCGGGUUGGAGUCUCGUACGGAACG [G6A A15C A36C A42U C55G C61U], the yeast fitness was no more than 0.5.
